One data set relates to A549. Kind of data set: Toxicity in human A549 cells assessed as reduction of cell viability by MTT assay. It is filed as cell-based. Put shortly: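 A549 cells (4×10^4 per 100 µl) were plated for 16 h, then exposed to compounds at 30 µM (DMSO ≤0.3%) for 5 h. MTT was added for 4 h, formazan was solubilized in 10% SDS/20 mM HCl, and absorbance at 595 nm was read relative to vehicle-treated cells.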

Data set [1] has as its target T1, Prostaglandin E synthase (Homo sapiens, UniProt O14684).
T1 sequence (O14684 whole entry): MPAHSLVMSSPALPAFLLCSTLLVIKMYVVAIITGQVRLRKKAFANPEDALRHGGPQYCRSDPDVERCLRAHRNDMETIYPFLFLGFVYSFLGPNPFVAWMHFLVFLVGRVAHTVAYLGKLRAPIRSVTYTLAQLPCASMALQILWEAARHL
Kind of data set: Inhibition of mPGES1 in IL1-beta induced human A549 cell microsomal membrane assessed as blockade of conversion of PGH2 to PGE2. It is filed as microsomes, Microsome. Put shortly: (§1)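 Microsomes from A549 cells treated with IL-1β (1 ng/ml, 72 h) were used at 50 µg/ml in 0.1 M potassium phosphate pH 7.4 with 2.5 mM glutathione. Compound (DMSO 1% final) was preincubated 15 min at 4 °C, then PGH2 was added (20 µM final) for 1 min at 4 °C.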

In data set [2] the target is T2, Prostaglandin E synthase (Homo sapiens) (UniProt O14684).
T2 sequence (whole entry): T1 sequence (O14684 whole entry)
Put plainly: Inhibition of mPGES1 in IL1-beta induced human A549 cell microsomal membrane at 10 uM assessed as enzyme residual activity by PGE2 formation assay relative to untreated control. It is filed as microsomes. To be noted: Microsome. Put shortly: as §1

In data set [3] the target is T3, Prostaglandin G/H synthase 1 (Ovis aries) (UniProt P05979).
T3 sequence (whole entry): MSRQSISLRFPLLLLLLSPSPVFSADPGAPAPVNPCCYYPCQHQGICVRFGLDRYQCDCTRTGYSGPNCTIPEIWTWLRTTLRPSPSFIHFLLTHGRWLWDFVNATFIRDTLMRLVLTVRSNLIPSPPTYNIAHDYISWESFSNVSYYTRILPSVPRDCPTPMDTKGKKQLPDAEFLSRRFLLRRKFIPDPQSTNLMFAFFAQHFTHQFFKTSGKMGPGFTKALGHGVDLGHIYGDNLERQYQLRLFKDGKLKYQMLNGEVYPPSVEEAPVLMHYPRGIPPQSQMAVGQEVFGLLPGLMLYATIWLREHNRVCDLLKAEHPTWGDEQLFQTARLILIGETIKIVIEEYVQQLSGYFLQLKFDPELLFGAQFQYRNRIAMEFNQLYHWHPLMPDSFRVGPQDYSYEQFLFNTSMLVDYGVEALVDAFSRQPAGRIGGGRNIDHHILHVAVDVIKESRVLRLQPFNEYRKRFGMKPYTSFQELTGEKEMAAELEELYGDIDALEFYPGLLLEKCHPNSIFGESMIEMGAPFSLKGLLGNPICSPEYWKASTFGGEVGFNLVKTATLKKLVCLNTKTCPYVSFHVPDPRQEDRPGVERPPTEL
Kind of data set: Inhibition of ovine COX1 assessed as residual enzyme activity at 10 uM relative to untreated control. Put shortly:
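Purified ovine COX-1 (50 units) in 1 ml of 100 mM Tris pH 8 containing 5 mM glutathione, 5 µM hemoglobin and 100 µM EDTA was preincubated with compound for 5 min at 4 °C and prewarmed 60 s at 37 °C. The reaction was started with 5 µM AA and run 5 min at 37 °C, and 12-HHT was analysed by HPLC.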

In data set [4] the target is T1, Prostaglandin E synthase. Kind of data set: Inhibition of mPGES1 in IL1-beta induced human A549 cells assessed as PGE2 production preincubated for 10 mins. It is filed as cell-based. Put shortly:
(§2)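 Intact IL-1β-induced A549 cells (4×10^6/ml PBS, 1 mM CaCl2) were preincubated with compound (DMSO ≤0.3%) for 10 min at 37 °C. They were then stimulated with 2.5 µM A23187 plus 1 µM AA and [3H]AA (18.4 kBq) for 15 min, and the reaction was stopped on ice. [3H]PGE2 was separated by RP-18 SPE/HPLC and counted by liquid scintillation.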

Data set [5] has as its target T2, Prostaglandin E synthase (Homo sapiens). Kind of data set: Inhibition of mPGES1 in IL1-beta induced human A549 cells assessed as PGE2 production at 30 uM preincubated for 10 mins. On the set-up: scale not given: the % may be the effect or the level left. It is filed as cell-based. Put shortly: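 Intact IL-1β-induced A549 cells (4×10^6/ml PBS, 1 mM CaCl2) were preincubated with compound (DMSO ≤0.3%) for 10 min at 37 °C. [3H]PGE2 was separated by RP-18 SPE/HPLC and counted by liquid scintillation.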

The target of data set [6] is T4, Prostaglandin G/H synthase 2 (Homo sapiens) (UniProt P35354).
T4 sequence (whole entry): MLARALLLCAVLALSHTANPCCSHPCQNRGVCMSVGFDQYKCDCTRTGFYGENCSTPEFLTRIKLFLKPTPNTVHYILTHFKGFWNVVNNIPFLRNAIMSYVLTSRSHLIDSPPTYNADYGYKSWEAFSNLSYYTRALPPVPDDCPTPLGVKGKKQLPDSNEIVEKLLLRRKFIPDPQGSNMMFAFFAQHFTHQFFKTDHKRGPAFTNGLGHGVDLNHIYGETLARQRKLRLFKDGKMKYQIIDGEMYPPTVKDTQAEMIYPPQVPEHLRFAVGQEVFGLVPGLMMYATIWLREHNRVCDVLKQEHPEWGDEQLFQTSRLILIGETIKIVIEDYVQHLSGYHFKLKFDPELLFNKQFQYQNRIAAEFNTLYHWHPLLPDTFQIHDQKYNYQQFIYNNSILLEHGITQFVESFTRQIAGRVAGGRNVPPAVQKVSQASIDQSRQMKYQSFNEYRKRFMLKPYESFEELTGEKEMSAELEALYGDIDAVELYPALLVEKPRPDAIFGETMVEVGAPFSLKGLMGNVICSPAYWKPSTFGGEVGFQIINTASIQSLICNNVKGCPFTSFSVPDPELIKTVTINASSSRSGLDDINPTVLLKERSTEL
Put plainly: Inhibition of COX2 in IL1-beta induced human A549 cells assessed as 6-keto-PGF1-alpha formation up to 30 uM preincubated for 15 mins by ELISA. Type of data set: cell-based. Put shortly: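 A549 cells were induced with IL-1β (1 ng/ml, 72 h, 2% FCS). Cells at 5×10^6 per ml PBS with 1 mM CaCl2 were preincubated 15 min at 37 °C, then given 30 µM AA for 15 min at 37 °C, and the reaction was stopped on ice. Released 6-keto PGF1α was measured by monoclonal-antibody ELISA with β-galactosidase tracer read at 550 nm.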
On the technique in general: ELISA stands for enzyme-linked immunosorbent assay.

Data set [7] addresses Prostaglandin G/H synthase 1 (Homo sapiens) (UniProt P23219). Put plainly: Inhibition of COX1 in platelets assessed as inhibition of 12-HHT formation at 10 uM by RP-HPLC. Put shortly: (§3)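 Freshly isolated human platelets (10^8/ml PBS with 1 mM CaCl2) were preincubated with compound (DMSO ≤0.3%), then stimulated with 5 µM AA for 5 min at 37 °C. 12-HHT was extracted and quantified by RP-HPLC. Mean ± SE, n=3–5.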

Data set [8] has as its target T2, Prostaglandin E synthase (Homo sapiens). The conditions noted are these: A549, Microsome, 30 uM.
Data set [9] has the same target. The conditions noted are these: A549, Microsome, 0.3 uM.
For data set [10] the target is unchanged. To be noted: A549, Microsome, 3 uM.
Data set [11] has the same target. The conditions noted are these: A549, Microsome, 3 uM. This is another data set of the same source.
The subject of data set [12] is Mus musculus. Put plainly: Antiinflammatory activity in CD1 mouse assessed as inhibition of carrageenan-induced paw edema at 0.25 mg/kg, ip administered 30 mins before carrageenan challenge relative to untreated control. Type of data set: functional. To be noted: route intraperitoneal. Put shortly:
(§4)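 Male adult CD1 mice, n=10 per group, given the compound ip (vehicle 2% DMSO) 30 min before subplantar 1% λ-carrageenan in saline (0.05 ml). Paw volume was measured double blind by hydroplethysmometer just before injection and at 2, 4 and 6 h. Inhibition was taken at the 4 h reading versus vehicle.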
For orientation: Carrageenan injected into the paw causes an acute inflammation.

The test system of data set [13] is Mus musculus. Put plainly: Antiinflammatory activity in CD1 mouse assessed as inhibition of carrageenan-induced paw edema at 1 mg/kg, ip administered 30 mins before carrageenan challenge relative to untreated control. It is filed as functional. The conditions noted are these: route intraperitoneal. Put shortly:
as §4

Data set [14] relates to Mus musculus. Kind of data set: Antiinflammatory activity in CD1 mouse assessed as inhibition of carrageenan-induced paw edema at 4 mg/kg, ip administered 30 mins before carrageenan challenge relative to untreated control. It is filed as functional. To be noted: route intraperitoneal. Put shortly: as §4
For data set [15], the system named is Rattus norvegicus. Kind of data set: Antiinflammatory activity in Wistar Han rat assessed as reduction in exudate volume at 4 mg/kg, ip administered 30 mins before carrageenan challenge. It is filed as functional, organism-based. On the set-up: dose 4 mg/kg.
Data set [16] deals with Rattus norvegicus. Put plainly: Antiinflammatory activity in Wistar Han rat assessed as reduction in inflammatory cell numbers at 4 mg/kg, ip administered 30 mins before carrageenan challenge. It is filed as functional, organism-based. Further details: dose 4 mg/kg.
In data set [17] the test system is Rattus norvegicus. Kind of data set: Antiinflammatory activity in Wistar Han rat assessed as PGE2 level at 4 mg/kg, ip administered 30 mins before carrageenan challenge (reference value: 2.79 +/-0.39 ng). The conditions noted are these: route intraperitoneal. It is filed as functional.
The subject of data set [18] is Rattus norvegicus. Put plainly: Antiinflammatory activity in Wistar Han rat assessed as 6-Keto PGF1alpha level at 4 mg/kg, ip administered 30 mins before carrageenan challenge (reference value: 3.00 +/- 1.02 ng). It is filed as functional. The conditions noted are these: route intraperitoneal.
Data set [19] concerns Rattus norvegicus. Kind of data set: Antiinflammatory activity in Wistar Han rat assessed as LTB4 level at 4 mg/kg, ip administered 30 mins before carrageenan challenge (reference value: 1.17 +/- 0.21 ng). Type of data set: functional. To be noted: route intraperitoneal.
Data set [20] addresses Prostaglandin G/H synthase 1 (Homo sapiens) (UniProt P23219). Kind of data set: Inhibition of COX1 in platelets assessed as inhibition of 12-HHT formation up to 30 uM uM by RP-HPLC. Put shortly:
as §3

Data set [21] deals with T2, Prostaglandin E synthase (Homo sapiens). Kind of data set: Inhibition of mPGES1 in IL1-beta induced human A549 cells assessed as PGE2 production at 5 uM preincubated for 10 mins. It is filed as cell-based. Put shortly: as §2
Data set [22] concerns Mus musculus. Put plainly: Antiinflammatory activity in CD1 mouse assessed as inhibition of carrageenan-induced paw edema at 5 mg/kg, ip administered 30 mins before carrageenan challenge relative to untreated control. Type of data set: functional. To be noted: route intraperitoneal. Put shortly:
as §4

The subject of data set [23] is Rattus norvegicus. Put plainly: Antiinflammatory activity in Wistar Han rat assessed as reduction in exudate volume at 5 mg/kg, ip administered 30 mins before carrageenan challenge. It is filed as functional, organism-based. On the set-up: dose 5 mg/kg.
For data set [24], the system named is Rattus norvegicus. Kind of data set: Antiinflammatory activity in Wistar Han rat assessed as reduction in inflammatory cell numbers at 5 mg/kg, ip administered 30 mins before carrageenan challenge. Further details: dose 5 mg/kg. It is filed as functional, organism-based.

Active and inactive are the calls of the source. The rule behind the calls is not given here.

Chain of Prostaglandin G/H synthase 1 (Homo sapiens) (P23219 whole entry): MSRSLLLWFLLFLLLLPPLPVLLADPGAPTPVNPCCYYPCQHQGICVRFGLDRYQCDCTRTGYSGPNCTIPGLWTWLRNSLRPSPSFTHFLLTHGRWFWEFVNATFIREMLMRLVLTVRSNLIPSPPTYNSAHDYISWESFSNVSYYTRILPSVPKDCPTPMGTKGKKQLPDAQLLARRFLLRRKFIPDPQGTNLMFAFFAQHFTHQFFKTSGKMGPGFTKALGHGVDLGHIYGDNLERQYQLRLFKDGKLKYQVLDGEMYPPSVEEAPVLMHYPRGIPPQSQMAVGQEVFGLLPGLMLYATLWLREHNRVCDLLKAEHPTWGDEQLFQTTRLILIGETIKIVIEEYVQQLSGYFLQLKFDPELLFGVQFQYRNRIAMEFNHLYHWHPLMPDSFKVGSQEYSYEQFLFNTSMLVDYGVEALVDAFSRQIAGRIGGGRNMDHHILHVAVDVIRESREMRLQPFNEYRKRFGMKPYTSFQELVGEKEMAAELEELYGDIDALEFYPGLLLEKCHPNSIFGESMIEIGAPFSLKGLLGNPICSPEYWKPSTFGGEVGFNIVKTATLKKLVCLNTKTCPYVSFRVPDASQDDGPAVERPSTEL

Take `CCOC(=O)c1c(Nc2cccc(Cl)c2)[nH]c2c1cc(O)c1ccccc12`: the Activity entry was “Non-toxic” with A549, 13% in data set [2] and 35% in data set [5]. Also, the IC50 – broadly, the point on the concentration scale where inhibition reaches its midpoint – at Prostaglandin E synthase [1] is 1.6 µM; on Prostaglandin E synthase [4] (a549) it was “Dose-dependent effect”; on Prostaglandin E synthase [4] (read-out: IC50), 7.9 µM. For the same compound, the inhibition result in data set [3] and in data set [6] was “inactive” throughout. The inhibition (commonly the change of the read-out against control, counted positive when it falls) in data set [7] turned out to be 31%.

Take `CC(C)c1ccc2c(c1)c(SC(C)(C)C)c(CC(C)(C)C(=O)O)n2Cc1ccc(Cl)cc1`: the results for the Activity in [3] and in [5] were 42% and 37%, respectively. This compound registered an inhibition in data set [8] of 82%. Further, in data set [9], the inhibition entry was “inactive”. Further, the inhibition entry in data set [10] and in data set [11] was “Active” each time.

For the compound `CCOC(=O)c1c(Cc2cccc(Cl)c2)[nH]c2c1cc(O)c1ccccc12`, the Activity result in the data set on A549 is “Non-toxic”; in data set [3], 12%; in the data set with Rattus norvegicus [17], 1.3 ng; in the data set with Rattus norvegicus [18] it was 2.02 ng; in the data set on Rattus norvegicus [19], 0.6 ng. Also, the inhibition entry in data set [6] is “inactive”. Further, the inhibition in [7] amounted to 43%. The inhibition in vivo (in general, the relative decrease from the control value, in per cent) at 0.25 mg/kg in the data set on Mus musculus [12] stood at 37%. The inhibition in vivo at 1 mg/kg with Mus musculus [13] was 53%. The inhibition in vivo at 4 mg/kg in the data set on Mus musculus [14] was found to be 61%. The inhibition result in the data set with Rattus norvegicus [15] and in the data set with Rattus norvegicus [16] was “Active” throughout.

`CCOC(=O)c1c(Cc2ccccc2Cl)[nH]c2c1cc(O)c1ccccc12`: the IC50 was 0.1 µM at Prostaglandin E synthase [1] and 20.5 µM at Prostaglandin E synthase [4] (read-out: IC50). For the same compound, the results for the Activity in data set [2], in data set [3] and in [5] were 14%, 89% and 35%, respectively. Besides, the inhibition result in [6] and in [20] was “inactive” in each case.

`Cc1ccc(-c2cc(C(F)(F)F)nn2-c2ccc(S(N)(=O)=O)cc2)cc1`: in [21], the inhibition entry was “Active”.

Regarding `COc1ccc2c(c1)c(CC(=O)O)c(C)n2C(=O)c1ccc(Cl)cc1` [INDOMETHACIN], the inhibition in vivo at 5 mg/kg in the data set with Mus musculus [22] is 57%. Further, the inhibition result with Rattus norvegicus [23] and with Rattus norvegicus [24] was “Active” throughout.
